Reference: ChEMBL document CHEMBL4190218, “Potent Inhibitor of Drug-Resistant HIV-1 Strains Identified from the Medicinal Plant Justicia gendarussa” (J Nat Prod, 2017)

Assays:
[1] = system: Human immunodeficiency virus 1; test: Antiviral activity against HIV1 isolate LAV infected in PHA-stimulated human PBMC assessed as reduction in p24 level after 7 days by ELISA; format: functional, organism-based; conditions: Human immunodeficiency virus 1, isolate LAV, 168 h
Method in brief: (§1)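 Donor PBMCs in R-3 medium (RPMI 1640, 15−20% FBS, 5% IL-2, penicillin/streptomycin, 2 mM L-glutamine), PHA-stimulated (2−3 μg/mL) 7 days; 1 × 10^5 cells/well with compound, challenged with 1000 TCID50 virus. p24 in supernatant by ELISA after 7 days. Seven concentrations (5, 1, 0.2, 0.04, 0.008, […], 0 μg/mL); IC50 versus no-drug wells; AZT positive control; three experiments, each triplicate.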

[2] = system: Human immunodeficiency virus 1; test: Antiviral activity against HIV1 isolate BAL infected in PHA-stimulated human PBMC assessed as reduction in p24 level after 7 days by ELISA; format: functional, organism-based; method in brief: as §1
[3] = system: Human immunodeficiency virus 1; test: Antiviral activity against HIV1 isolate 89.6 infected in PHA-stimulated human PBMC assessed as reduction in p24 level after 7 days by ELISA; format: functional, organism-based; method in brief: as §1
[4] = system: Human immunodeficiency virus 1; test: Antiviral activity against NNRTI-resistant HIV1 isolate N119 infected in PHA-stimulated human PBMC assessed as reduction in p24 level after 7 days by ELISA; format: functional, organism-based; conditions: Human immunodeficiency virus 1, isolate N119, PBMC, 168 h; method in brief: as §1
[5] = system: Human immunodeficiency virus 1; test: Antiviral activity against HIV1/VSV-G pseudovirus infected in human A549 cells assessed as downregulation of R/U5 gene expression after 48 hrs by Taqman-based real-time PCR analysis; format: functional
Method in brief: (§2)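 A549 cells infected with VSV-G/HIV pseudovirus while treated with compound or AZT, 10-fold dilutions from 5 μg/mL, triplicate. After 48 h, cells processed for reverse transcription and TaqMan real-time PCR. R/U5 amplicon reads early transcripts, U5/gag reads late transcripts; GAPDH and 18S as internal controls.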

[6] = system: Human immunodeficiency virus 1; test: Antiviral activity against HIV1 isolate LAV0.04 infected in PHA-stimulated human PBMC assessed as reduction in p24 level after 7 days by ELISA; format: functional, organism-based; method in brief: as §1
[7] = system: Human immunodeficiency virus 1; test: Antiviral activity against HIV1 isolate SF162 infected in PHA-stimulated human PBMC assessed as reduction in p24 level after 7 days by ELISA; format: functional, organism-based; method in brief: as §1
[8] = system: Human immunodeficiency virus 1; test: Antiviral activity against NRTI-resistant HIV1 isolate 1617-1 infected in PHA-stimulated human PBMC assessed as reduction in p24 level after 7 days by ELISA; format: functional, organism-based; conditions: Human immunodeficiency virus 1, isolate 1617-1, PBMC, 168 h; method in brief: as §1
[9] = system: Human immunodeficiency virus 1; test: Antiviral activity against HIV1/VSV-G pseudovirus infected in human A549 cells assessed as downregulation of U5/gag gene expression after 48 hrs by Taqman-based real-time PCR analysis; format: functional; method in brief: as §2
[10] = system: Human immunodeficiency virus 1; test: Antiviral activity against HIV1 virions derived from […] or HIV/HA virions infected 293T cells using human A549 cells as target cells assessed as inhibition of viral replication using compound pre-mixed virions followed by incubation with target cells for 24 hrs by luciferase reporter gene assay based defective HIV1 pseudoviral assay; format: functional, organism-based; conditions: Human immunodeficiency virus 1, 24 h
Method in brief: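 Pseudovirions made by cotransfecting 293T cells with VSV-G, or HA plus NA, envelope plasmids and pNL4-3-Luc.R-.E- vector; supernatant collected at 48 h and filtered. A549 cells, 0.5 × 10^5/well in DMEM. Virus (~2 × 10^6 RLUs) premixed with sample, incubated with cells 24 h, then medium replaced. Luciferase read in lysates 48 h postinfection. Three experiments, each triplicate.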

[11] = Cytotoxicity against human PBMC after 48 hrs by CellTiter 96 AQueous one solution cell proliferation assay; format: cell-based
[12] = system: Human immunodeficiency virus 1; test: Antiviral activity against HIV1/VSV-G pseudovirus infected in human A549 cells assessed as downregulation of R/U5 gene expression at 0.005 ug/ml after 48 hrs by Taqman-based real-time PCR analysis; format: functional; conditions: Human immunodeficiency virus 1, A549, 48 h; method in brief: as §2
HeLa = test: Cytotoxicity against human HeLa cells at 19 uM after 48 hrs by CellTiter 96 AQueous one solution cell proliferation assay; format: cell-based
Method in brief: (§3)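 About 5000 cells/well in DMEM with FBS and penicillin/streptomycin; compound in DMSO added next day, 24 h at 37 °C, 5% CO2, then medium replaced. At 48 h after addition, CellTiter 96 Aqueous One added for 4 h, stopped with 10% SDS, absorbance read at 450 nm.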

A549 = test: Cytotoxicity against human A549 cells at 19 uM after 48 hrs by CellTiter 96 AQueous one solution cell proliferation assay; format: cell-based; conditions: a549, 48 h; method in brief: as §3
[13] = system: Human immunodeficiency virus 1; test: Antiviral activity against HIV1/VSV-G pseudovirus infected in human A549 cells assessed as downregulation of U5/gag gene expression at 0.005 ug/ml after 48 hrs by Taqman-based real-time PCR analysis; format: functional; conditions: Human immunodeficiency virus 1, A549, 48 h; method in brief: as §2
[14] = Human immunodeficiency virus 1, isolate BAL, PBMC, 168 h
[15] = Human immunodeficiency virus 1, isolate 89.6, PBMC, 168 h
[16] = Human immunodeficiency virus 1, isolate LAV0.04, PBMC, 168 h
[17] = Human immunodeficiency virus 1, isolate SF162, PBMC, 168 h

Q: Which IC50 [1] does the source give for `Cc1cn([C@H]2C[C@H](N=[N+]=[N-])[C@@H](CO)O2)c(=O)[nH]c1=O` [ZIDOVUDINE] here?
A: Its IC50 is 72 nM.

Q: And the Activity [2]?
A: The Activity was “Dose-dependent effect”.

Q: What about the IC50 [2, 14] of the same molecule?
A: Its IC50 is 77 nM.

Q: What about the Activity [3] of the same molecule?
A: Its Activity is “Dose-dependent effect”.

Q: What about the IC50 [3, 15] of the same molecule?
A: The IC50 was 95 nM.

Q: And the IC50 [4]?
A: The IC50 was 5.2 nM.

Q: What about the Activity [5] of the same molecule?
A: Its Activity is “Dose-dependent effect”.

Q: And the “inhibition (INH)” value [5]?
A: Its value is 40%.

Q: What about the Activity [6] of the same molecule?
A: The Activity was “Dose-dependent effect”.

Q: What about the IC50 [6, 16] of the same molecule?
A: Its IC50 is 79 nM.

Q: And the Activity [7]?
A: Its Activity is “Dose-dependent effect”.

Q: And the IC50 [7, 17]?
A: The IC50 was 85 nM.

Q: And the IC50 [8]?
A: Its IC50 is 3510 nM.

Q: And the Activity [9]?
A: Its Activity is “Dose-dependent effect”.

Q: What about the “inhibition (INH)” value [9] of the same molecule?
A: Its value is 40%.

Q: With `COc1cc2c(O[C@@H]3O[C@H](CO)[C@@H](O)[C@H](O)[C@H]3O)c3c(c(-c4ccc5c(c4)OCO5)c2cc1OC)C(=O)OC3` as the molecule, how does the IC50 [10] read?
A: The IC50 was 770 nM.

Q: With `COc1cc2c(O[C@@H]3OC[C@@H](O)[C@H](O)[C@H]3O)c3c(c(-c4ccc5c(c4)OCO5)c2cc1OC)C(=O)OC3` as the molecule, how does the IC50 [10] read?
A: The IC50 was 510 nM.

Q: For `Cc1ccnc2c1NC(=O)c1cccnc1N2C1CC1` [NEVIRAPINE], which IC50 [1] is on record?
A: The IC50 was 532 nM.

Q: What about the IC50 [4] of the same molecule?
A: Its IC50 is > 100000 nM.

Q: What about the IC50 [8] of the same molecule?
A: The IC50 was 156 nM.

Q: For `COc1cc2c(O)c3c(c(-c4ccc5c(c4)OCO5)c2cc1OC)C(=O)OC3` [DIPHYLLIN], which IC50 [10] is on record?
A: Its IC50 is 1710 nM.

Q: With `COc1cc2c(O[C@@H]3O[C@H](C)[C@@H](O)[C@H](O)[C@H]3O)c3c(c(-c4ccc5c(c4)OCO5)c2cc1OC)C(=O)OC3` [PATENTIFLORIN A] as the molecule, how does the IC50 [1] read?
A: The IC50 was 108 nM.

Q: What about the CC50 at 48 h [11] of the same molecule?
A: Its CC50 at 48 h is 75000 nM.

Q: And the inhibition at 0.005 µg/mL [12]?
A: Its inhibition at 0.005 µg/mL is 75%.

Q: What about the Activity [2] of the same molecule?
A: The Activity was “Dose-dependent effect”.

Q: What about the IC50 [2, 14] of the same molecule?
A: Its IC50 is 30 nM.

Q: What about the IC50 ([2]; pbmc) of the same molecule?
A: The IC50 was 32 nM.

Q: And the Activity (HeLa)?
A: Its Activity is “Non-Toxic”.

Q: What about the Activity [3] of the same molecule?
A: Its Activity is “Dose-dependent effect”.

Q: And the IC50 [3, 15]?
A: The IC50 was 32 nM.

Q: And the IC50 ([3]; pbmc)?
A: Its IC50 is 31 nM.

Q: And the Activity (A549)?
A: Its Activity is “Non-Toxic”.

Q: And the IC50 [4]?
A: The IC50 was 47 nM.

Q: What about the IC50 [10] of the same molecule?
A: Its IC50 is 26.9 to 27 nM.

Q: And the Activity [6]?
A: The Activity was “Dose-dependent effect”.

Q: And the IC50 [6, 16]?
A: Its IC50 is 24 nM.

Q: And the IC50 ([6]; pbmc)?
A: The IC50 was 32 nM.

Q: And the Activity [7]?
A: The Activity was “Dose-dependent effect”.

Q: And the IC50 [7, 17]?
A: Its IC50 is 37 nM.

Q: And the IC50 ([7]; pbmc)?
A: The IC50 was 30 nM.

Q: What about the IC50 [8] of the same molecule?
A: The IC50 was 61 nM.

Q: And the inhibition at 0.005 µg/mL [13]?
A: The inhibition at 0.005 µg/mL was 75%.
